Test results published in article PMC5808564 (ChemMedChem, 2017).
Where two headings read alike, the source gives them in different places.

Experiments:
[1] = target: recombinant T. brucei hexokinase 1 (rTbHK1) (Trypanosoma brucei, UniProt Q38C42); assay: biochemical; format: biochemical
[2] = tested on: T. brucei bloodstream form (BSF) parasites (cell line 90-13, a 427 strain); assay: microbe, parasite or virus in culture; format: cell-based, Trypanosoma brucei; conditions: for % T. brucei BSF growth inhibition (10 μM): 10 μM compound; for % T. brucei BSF growth inhibition (10 μM) / inhibition at 10 µM: BLD = below level of detection; for T. brucei BSF potency (LD50 ± SEM): 3-day growth, n ≥ 3; for inhibition at 10 µM: Trypanosoma brucei, A-427, read-out: % T. brucei BSF growth inhibition (10 μM), 10 μM compound
[3] = target: T1, human HK 4 (human glucokinase, hGlk) (Homo sapiens, UniProt P35557); assay: Specificity assay against human glucokinase; format: biochemical; conditions: for % hGlk inhibition (10 μM): 10 μM compound, BLD = below level of detection; for inhibition at 10 µM: read-out: % hGlk inhibition (10 μM)
T1 sequence (P35557 1-465): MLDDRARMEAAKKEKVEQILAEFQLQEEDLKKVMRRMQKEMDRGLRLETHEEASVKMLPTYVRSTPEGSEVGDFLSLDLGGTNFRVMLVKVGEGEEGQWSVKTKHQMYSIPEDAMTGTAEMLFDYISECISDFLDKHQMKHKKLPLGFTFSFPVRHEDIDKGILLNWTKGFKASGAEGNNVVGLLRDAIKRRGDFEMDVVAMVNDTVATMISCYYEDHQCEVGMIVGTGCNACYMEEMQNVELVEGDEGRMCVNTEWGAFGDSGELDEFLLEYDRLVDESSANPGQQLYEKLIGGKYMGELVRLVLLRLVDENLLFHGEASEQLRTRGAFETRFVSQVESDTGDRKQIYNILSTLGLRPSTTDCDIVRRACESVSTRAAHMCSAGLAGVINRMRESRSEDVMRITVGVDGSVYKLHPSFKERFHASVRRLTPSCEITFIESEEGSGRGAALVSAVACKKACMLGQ
Method in brief: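 Uses human hexokinase 4 (glucokinase; GenBank BC001890). Activity is read through a coupled reaction in which glucose-6-phosphate dehydrogenase converts the glucose-6-phosphate formed to 6-phosphogluconate. The coincident NADPH formation is followed at 340 nm.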

[4] = tested on: IMR-90 human cells; assay: Human cell line toxicity testing; format: cell-based
[5] = read-out: rTbHK1 potency (IC50 ± SEM), average of n ≥ 3 experiments
[6] = read-out: IMR90 toxicity (EC50), IMR-90 cells, 44-46 h
[7] = Homo sapiens, IMR-90, read-out: IMR90 toxicity (EC50)

Row | Structure (SMILES) | IC50 [1, 5] | % T. brucei BSF growth inhibition (10 μM) [2] | T. brucei BSF potency (LD50 ± SEM) [2] | % hGlk inhibition (10 μM) [3] | EC50 [4, 6] | IC50 [1] | inhibition at 10 µM [2] | inhibition at 10 µM [3] | EC50 [4, 7]
1 | CN(C)c1ccc(-c2cc(C(=O)O)c(NC(=O)c3ccc(C(C)(C)C)cc3)cc2Cl)cc1 [Compound 4l] | > 10 µM | 58.0 ± 4.0% | 6.0 ± 0.2 µM | 27.8 ± 1.7% | > 25 µM | – | – | – | –
2 | CN(C)c1cccc(-c2cc(C(=O)O)c(NC(=O)c3ccc(C(C)(C)C)cc3)cc2Cl)c1 [Compound 4m] | – | – | – | – | – | 4 ± 0.32 µM | 82.8 ± 0.2% | 43.7 ± 4.1% | > 25 µM
3 | CC(C)(C)c1ccc(C(=O)Nc2cc(Cl)c(-c3ccc(F)cc3)cc2C(=O)O)cc1 [Compound 4n] | 2.44 ± 0.08 µM | 76.7 ± 10.4% | 3.1 ± 0.7 µM | 15.1 ± 2.6% | > 25 µM | – | – | – | –
4 | CC(C)(C)c1ccc(C(=O)Nc2cc(Cl)c(-c3cccc(F)c3)cc2C(=O)O)cc1 [Compound 4o] | 4.6 ± 0.32 µM | 93.7 ± 2.6% | 1.8 ± 0.3 µM | 16.1 ± 8.7% | > 25 µM | – | – | – | –
5 | CC(C)(C)c1ccc(C(=O)Nc2cc(Cl)c(-c3ccccc3F)cc2C(=O)O)cc1 [Compound 4p] | 2.08 ± 0.07 µM | 92.8 ± 2.0% | 5.2 ± 0.9 µM | 24.5 ± 2.5% | > 25 µM | – | – | – | –
6 | CC(C)(C)c1ccc(C(=O)Nc2cc(Cl)c(-c3cccc(Cl)c3)cc2C(=O)O)cc1 [Compound 4q] | – | – | – | – | – | 2.7 ± 0.05 µM | 90.7 ± 1.8% | 30.9 ± 3.5% | > 25 µM
7 | CC(C)(C)c1ccc(C(=O)Nc2cc(Cl)c(-c3ccc(C(=O)O)cc3)cc2C(=O)O)cc1 [Compound 4r] | 3.5 ± 0.33 µM | 51.0 ± 14.3% | – | 3.5 ± 7.1% | > 25 µM | – | – | – | –
8 | CC(C)(C)c1ccc(C(=O)Nc2cc(Cl)c(-c3ccncc3)cc2C(=O)O)cc1 [Compound 4s] | > 10 µM | 99.7 ± 1.4% | 3.5 ± 0.6 µM | 15.1 ± 3.2% | > 25 µM | – | – | – | –
9 | CC(C)(C)c1ccc(C(=O)Nc2cc(Cl)c(-c3cccnc3)cc2C(=O)O)cc1 [Compound 4t] | – | 57.7 ± 14.2% | – | 16.7 ± 1.2% | > 25 µM | – | – | – | –
10 | CC(C)(C)c1ccc(C(=O)Nc2cc(Cl)c(-c3cccs3)cc2C(=O)O)cc1 [Compound 4u] | – | – | – | – | – | 0.47 ± 0.15 µM | 69.1 ± 5.8% | 12.5 ± 1.3% | > 25 µM
11 | CC(C)(C)c1ccc(C(=O)Nc2cc(Cl)c(-c3ccsc3)cc2C(=O)O)cc1 [Compound 4v] | – | – | – | – | – | 0.33 ± 0.03 µM | 68.5 ± 2.1% | 24.8 ± 1% | > 25 µM
12 | CC(C)(C)c1ccc(C(=O)Nc2cc(Cl)c(-c3ccco3)cc2C(=O)O)cc1 [Compound 4w] | – | – | – | – | – | 0.42 ± 0.02 µM | 59 ± 8.2% | 10.4 ± 2.1% | > 25 µM
13 | CC(C)(C)c1ccc(C(=O)Nc2cc(Cl)c(-c3ccoc3)cc2C(=O)O)cc1 [Compound 4x] | 0.51 ± 0.06 µM | 73.7 ± 3.7% | 4.2 ± 0.4 µM | 3.1 ± 2.8% | > 25 µM | – | – | – | –
14 | CC(C)(C)c1ccc(C(=O)Nc2cc(Cl)c(-c3ccc4c(c3)OCCO4)cc2C(=O)O)cc1 [Compound 4y] | – | – | – | – | – | 0.6 ± 0.09 µM | 98 ± 1.2% | 26.6 ± 0.4% | > 25 µM
15 | CC(C)(C)c1ccc(C(=O)Nc2cc(Cl)c(-c3ccc4c(c3)OCO4)cc2C(=O)O)cc1 [Compound 4z] | 3.9 ± 0.1 µM | 89.8 ± 1.1% | 3.0 ± 0.3 µM | 23.9 ± 2.5% | > 25 µM | – | – | – | –
